NF-kB expr up: compounds increasing NF-kB expression in human neuronal cells | NF-kB reporter expression; hits give high values | fold change at 12.5 µM | actives 1.6% (n = 190,000) | AID 1239; in the data active means fold change above about 3.3
STAT3 blocker: reduces IL-6 driven STAT3 reporter signal; U3A cells, IL-6 STAT3-luciferase reporter, luminescence; host cell line lacks STAT1; AID 862; actives 0.89% (n = 190,000); inhibition, % at 5.5 µM;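 active means inhibition above the mean inhibition across all screened compounds plus 3 SD, cut at about 44% in these data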;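 further: 0% = DMSO only wells and 100% = 100 µM nifuroxazide control wells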
STAT3 act-1: STAT3 signaling activation; U3A cells, IL-6 STAT3-luciferase reporter, luminescence; 100% = signal with IL-6 EC80 alone; activation (% of control), % at 5.6 µM; actives 0.91% (n = 190,000);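 active means activation above the screen-wide mean of compound activation plus 3 SD, cut at about 130% in these data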;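 further: 0% = background luminescence of wells with medium and substrate only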
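Material: human U3A cells carrying STAT3-luciferase construct. Measured by: reporter luminescence signal. Timing: compound 1 h, then IL-6 6 h at 37 °C.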
STAT1 inh: reduces IFN-gamma driven STAT1 reporter signal | NIH 3T3 STAT1-luciferase reporter, luminescence | inhibition, % at 5.5 µM | actives 0.35% (n = 200,000) | AID 920;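 active means inhibition above a set limit, the mean inhibition across all tested compounds plus 3 SD, cut at about 34% in these data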;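 further: 0% = IFN-gamma with DMSO and 100% = IFN-gamma with 300 µM nifuroxazide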
APP 5'UTR act: APP 5'UTR luciferase reporter activation. AID 1276. activation, % at 2 µM. SH-SY5Y APP 5'UTR luciferase reporter, luminescence; zero percent = DMSO vehicle wells. actives 1% (n = 190,000);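 active means activation above a set limit, based on mean plus 3 SD of controls, cut at about 140% in these data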
STAT1 act-1: activators of IFN-gamma induced STAT1 signaling. AID 932. actives 2.6% (n = 200,000). activation (% of control), % at 5.5 µM. NIH 3T3 STAT1-luciferase reporter, luminescence; 100% = IFN-gamma alone, no compound;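 active means activation above the screen-wide mean activation plus 3 SD, cut at about 130% in these data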;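 further: raw ratio to IFN-gamma control signal so 100% means no change and 0% no light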
STAT3 act-2: confirmation of STAT3 signaling activators; shares compounds with STAT3 act-1; U3A STAT3-luciferase reporter, IL-6 potentiation, luminescence; U3A cells lack STAT1; 100 means same as IL-6 alone; potentiation (% of control), % at 5.7 µM; actives 64% (n = 1,200);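 active means percent activation of the STAT3 luciferase reporter above a set limit taken from the earlier primary screen, cut at about 130% in these data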;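 further: 0% = background signal of medium plus substrate and 100% = median of IL-6 with DMSO wells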
NFkB act STAT3ct: activates NF-kappaB, counter-screen to STAT3 activators; shares compounds with STAT3 act-1; human cells, NF-kappaB reporter activation; activation (% of control), % at 5.7 µM; actives 11% (n = 1,200); AID 1309; in the data active means activation above about 120%;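 further: reporter induced by TNF-alpha stimulation; 100% = median of stimulated DMSO wells and 0% = no signal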
STAT1 act-2: counter-screen for STAT3 activators: STAT1 activation. shares compounds with STAT3 act-1. NIH 3T3 STAT1-luciferase reporter, IFN-gamma, luminescence. activation (% of control), % at 5.7 µM. actives 13% (n = 1,200). AID 1318;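 active means activation above the solvent-only control well mean plus 3 SD, set per screening run, cut at about 120% in these data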;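 further: 100% = IFN-gamma with DMSO median signal so 100% means no change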
An asterisk follows results filed as active; i = inactive; / = no result shown. Hits are enriched below; roughly 4.9% of the tested compounds scored in any of these assays.

SMILES	NF-kB expr up	STAT3 blocker	STAT3 act-1	STAT1 inh	APP 5'UTR act	STAT1 act-1	STAT3 act-2	NFkB act STAT3ct	STAT1 act-2
O=C(Nc1ccccn1)c1c(O)c2cccc3c2n(c1=O)CCC3	1.56	-61.4	157.2*	-0.4	10.4	100.3	146.1*	104.3	99.1
COc1ccc(NC(=O)Nc2ccc(C(=O)N3CCOCC3)cc2)c(OC)c1	1.03	-1.5	105.8	-9.9	0.1	107.2	/	/	/
Cc1ccc(C)n1-c1nccc(-c2cccs2)n1	1.33	-35.2	139.6*	-4.8	-5.7	104.3	114.8	106.5	103.2
Cc1ccc2[nH]c(-c3cccc(F)c3)cc(=O)c2c1	3.79*	-53.6	142.4*	-22.9	-93.2	120.8	110.1	142.8*	116.3
CCOc1ccc(NC(=O)c2ccccc2NC(=O)CN(C)CC(=O)Nc2ccc(C)cc2)cc1	0.62	-50.9	148.7*	-0.7	-8.2	100.7	119.1	108.1	120.0
COc1ccc(C(=O)N/N=C/C(Br)=C/c2ccccc2)cc1	0.99	2.2	96.9	11.3	-24.0	89.7	/	/	/
COc1ccc(NC(=O)CN(C)CC(=O)Nc2ccc(Cl)cc2F)cc1	1.17	6.4	103.8	-4.4	10.7	102.3	/	/	/
COc1cc(-c2nnc(SCC(=O)NC3CCS(=O)(=O)C3)o2)cc(OC)c1OC (stereo unspecified)	1.27	5.5	100.2	-0.3	-8.6	100.2	/	/	/
CN(C)c1ccc2c(c1)OC(N)=C(C#N)C2c1cccc(F)c1 (stereo unspecified)	4.95*	-50.3	145.8*	-11.3	-95.1	112.0	100.1	153.1*	112.5
C/C(=N\Nc1nc2ccccc2[nH]1)c1cc2ccccc2o1	1.01	-49.2	143.3*	-7.7	106.1	106.9	175.9*	122.0*	134.1*
COc1ccc(OCC(=O)Nc2cc(OC)cc(OC)c2)cc1	1.32	2.0	103.9	-5.5	-3.2	106.4	/	/	/
Cn1ncc(Cl)c1C(=O)N1CCc2ccccc21	1.05	-62.9	154.9*	1.9	-5.0	98.2	140.1*	104.6	97.5
COc1ccc(S(=O)(=O)N(C)C)cc1NC(C)C(=O)Nc1cccc(C#N)c1 (stereo unspecified)	0.96	2.6	98.9	0.3	10.5	98.4	/	/	/
COc1ccc(C(C)(C)C)cc1S(=O)(=O)n1ccnc1C	0.86	18.5	91.1	8.6	2.2	92.2	/	/	/
Clc1ccc(SCCOCCN2CCc3ccccc3C2)cc1	0.8	-27.8	137.1*	5.3	-3.0	93.6	122.5	107.7	97.4
CCOc1ccc(C(=O)NCc2ccccn2)cc1	1.51	-1.7	107.1	-4.8	1.0	105.7	/	/	/
COc1ccc(CC(=O)Nc2ccc(-c3noc(-c4cccc(OC)c4)n3)cc2)cc1	1.23	15.1	89.1	10.1	-2.9	90.7	/	/	/
COc1ccc(C2CC3(CC(C)(C)NC(SC)=N3)Oc3cc(O)cc(C)c32)cc1 (stereo unspecified)	1.14	i	536.9*	-24.6	1.2	121.5	381.9*	114.2	127.4*
CCN1CCN(CCNC(=O)C2CCCN(Cc3nc(-c4cccc(Cl)c4)oc3C)C2)CC1 (stereo unspecified)	0.68	10.2	98.9	2.3	/	97.9	/	/	/
CCC(=O)NCCSc1c[nH]c2ccccc12	1.07	-47.3	144.9*	3.6	4.0	96.7	141.0*	104.8	108.1
CCOC(=O)c1nn(-c2ccc(F)cc2)c2c1CC/C2=C/c1ccccc1	1.2	-2.4	98.3	3.8	-4.7	96.6	/	/	/
COC(=O)c1nn(-c2ccc3c(c2)OCO3)cc1O	1.92	18.8	87.1	-2.8	63.8	102.5	/	/	/
Cc1cc(C)c2oc(-c3ccc(C)c(NC(=S)NC(=O)/C=C/c4ccco4)c3)nc2c1	0.94	-43.8	151.2*	5.6	15.8	93.7	146.4*	108.5	103.3
CCN(C(=O)COC(=O)/C=C/c1ccccc1[N+](=O)[O-])C1CCS(=O)(=O)C1 (stereo unspecified)	0.74	-51.3	149.2*	32.4	11.3	70.7	141.1*	105.2	71.2
O=C(Cc1ccc(Cl)cc1)Nc1ncc([N+](=O)[O-])s1	1.78	3.8	100.8	2.4	38.6	97.6	/	/	/
SMILES	NF-kB expr up	STAT3 blocker	STAT3 act-1	STAT1 inh	APP 5'UTR act	STAT1 act-1	STAT3 act-2	NFkB act STAT3ct	STAT1 act-2
CCn1c(=O)c(C(=O)Nc2ccsc2C(=O)OC)c(O)c2ccccc21	1.55	-52.0	137.9*	1.3	-9.7	98.8	151.0*	94.0	102.0
Cc1c(CN2CCCC(C(=O)c3cccc(OC(C)C)c3)C2)c(=O)n(-c2ccccc2)n1C (stereo unspecified)	1	-16.9	121.5	-10.4	-13.0	107.7	/	/	/
Cc1ccc(NC(=O)C2=C(O)CCn3c2nc2ccccc23)cc1	0.93	-47.1	149.2*	-12.1	-12.3	111.1	123.9	101.3	103.8
CCOC(=O)C1=C(COC(=O)C2(C)CC2(Cl)Cl)NC(=O)NC1c1ccccc1 (stereo unspecified)	1.03	0.2	101.4	4.5	-11.2	95.6	/	/	/
COc1cc(/C=N/NC(=O)c2cn(-c3cccc(C)n3)cn2)ccc1O	0.73	8.5	94.8	-4.6	-11.0	104.1	/	/	/
CC(C)c1ccc(C2C3=C(COC3=O)Nc3cc4c(cc32)OCO4)cc1 (stereo unspecified)	1.14	-41.2	151.4*	-18.9	-95.0	116.3	107.9	137.8*	116.5
COc1ccccc1C(=O)Nc1cc2ccccc2oc1=O	2.26	-87.1	184.2*	-22.3	15.8	120.6	191.8*	135.3*	165.7*
Cc1cc(C)c2oc(-c3ccc(C)c(NC(=S)NC(=O)c4cccs4)c3)nc2c1	1.9	-80.7	164.6*	-7.8	39.0	107.1	147.4*	107.5	106.0
CCOC(=O)c1cnn(-c2ncnc3sc4c(c23)CCC4)c1N	1.17	-48.2	148.3*	6.1	18.5	94.4	149.4*	102.8	99.3
CCCC12CN3CC(C)(CN(C1)C3c1ccco1)C2=O (stereo unspecified)	1.23	-1.8	102.0	4.5	8.7	96.4	/	/	/
COc1cc(SC#N)ccc1N=Cc1c(C)[nH]n(-c2ccc(Cl)cc2)c1=O	1	-52.5	143.9*	-4.5	-2.3	104.2	125.4	105.0	101.8
COc1ccc(-n2nc([N+](=O)[O-])c(=NCCc3ccc(C)cc3)n2O)cc1	1.31	-2.4	103.6	-5.5	7.4	103.7	/	/	/
